# Legend:
# [1] = system: CT-L, T-L and C-L catalytic activities of the proteasome; experiment: Pharmacodynamics: proteasome activity in packed whole blood; assay type: in vivo, human; details: 0·4 and 0·5 mg/m^2 MRZ, study dosing schedule
# [2] = Blood pharmacokinetics of MRZ in RRMM patients, Cycle 1 Day 8, non-compartmental; assay type: in vivo; details: human, iv
# In short: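 Relapsed/refractory myeloma patients got the test compound at 0·3–0·5 mg/m² as a 2-h IV infusion on days 1, 4, 8 and 11 of 28-day cycles, with pomalidomide and oral dexamethasone. Saline hydration ran 1 h before and 2 h after infusion. Blood was sampled on Cycle 1 Day 8 pre-dose, at 40, 80 and 120 min into infusion, and 2–90 min after its end.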
# [3] = preclinical studies; ref Di et al, 2016; cited from earlier work
# [4] = historical studies; ref Harrison et al, 2016; cited from earlier work
compound,measurement,setting,value
"C[C@@]12OC(=O)[C@]1([C@@H](O)[C@@H]1C=CCCC1)NC(=O)[C@@H]2CCCl [MRZ, Marizomib]",proteasome subunit inhibition in PWB,[1],Partial or complete proteasome subunit inhibition in PWB was achieved
same,Vd,[2],41 to 86 L
same,clearance,[2],4200 to 9400 mL/min
same,ability to cross the blood brain barrier (BBB),[3],crosses the BBB
same,half-life,[4],6 to 10 min

# Reference: publication PMC6860364 (British journal of haematology, 2017)
